Source: the RNAGym collection of RNA variant scans (doi:10.1038/s41586-018-0170-7)

B1: tRNA (parent)
chain: GUUCCGUUGGCGUAAUGGUAACGCGUCUCCCUCCUAAGGAGAAGACUGCGGGUUCGAGUCCCGUACGGAACG

Variants of: B1
Assay: yeast fitness, log relative to wild type (ln ratio); higher = fitter; tRNA-Arg(CCU), competitive growth, 37 C, 1 M NaCl
Outline: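 A combinatorial tRNA-Arg(CCU) variant library was carried on a HIS3 centromeric plasmid in BY4742 lacking the chromosomal gene, from two independent transformations. Pools grew 4 generations in SC-HIS at 30 °C, then ~6.5 generations (~26.5 h) in SC-HIS 1M NaCl at 37 °C, with three outputs per input. Variants were counted by 125 bp paired-end Illumina sequencing. Fitness is ln of each genotype's generations (OD-scaled log2 output/input frequency, inverse-variance weighted across replicates) over the wild-type's.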

Point of comparison: U2C G6A C66U A69G, “yeast fitness (ln)” value -0.271. Against it:
- U2G A43C — higher, -0.0825
- U2C G6U C46U C66U A70G C71U — higher, -0.0117
- U2C G6U A43C C71U — higher, -0.117
- U2C G6U C27U A43C C46U C66A A69G A70G — higher, -0.051
- U2C G6U C27U A43C C46U C66A A69G A70U — higher, -0.101
- U2C G6U C27U A43C C46U C66U C71U — lower, -0.299
- U2C G6U A70U C71U — higher, -0.102
- U2C G6U A43C C66U — higher, -0.161
- U2C G6U A43C C66A — higher, -0.135
- U2C G6U A43C C66U A69G C71U — lower, -0.454
- U2C G6A C66U A70U C71U — higher, -0.172
- U2C G6U C66U A69G A70G C71U — lower, -0.346
- U2G A43C A69G C71U — higher, -0.163
- U2C G6A C46U C66U A69G — lower, -0.293
- U2C G6U A43C C46U C66U A70U C71U — higher, -0.254
- U2C G6U C46U A70U — higher, -0.0445
- U2C G6U C46U A70G — higher, -0.0195
- U2C G6U C27U A69G A70U C71U — lower, -0.354
- U2C G6U C27U A43C A69G A70U — the same, -0.271
- U2C G6U C27U A43C A69G A70G — higher, -0.242
- U2C G6A C46U — higher, -0.0163
- U2C G6U C27U A43C C46U A69G C71U — higher, -0.187
- U2C G6U C27U C46U C66A C71U — higher, -0.0782
- U2C G6U C46U — higher, -0.0289
- U2C G6U C27U C66A A70G C71U — higher, -0.0263
- U2C G6U C27U A43C C66A — higher, -0.104
- U2C G6U C27U A43C C66U — higher, -0.0999
- U2C G6U C27U — higher, -0.0654
- U2C G6U A43C C46U — higher, -0.0413
- U2C G6A C66U A69G A70G C71U — higher, -0.0248
- U2C G6U A43C C66A A69G A70G — higher, -0.029
- U2C G6U A43C C66A A69G A70U — lower, -0.338
- U2C G6A C46U C66A A70G C71U — higher, -0.142
- U2C G6U C46U C66U A70G — higher, -0.0115
- U2C G6U C46U C66U A70U — higher, -0.0353
- U2C G6U A70G C71U — higher, -0.0899
- U2C G6A C66U A70G C71U — higher, -0.0109
- U2C G6U C27U A43C A69G A70G C71U — lower, -0.281
- U2C G6U C27U C46U C66A A70G — higher, -0.0216
- U2C G6U C27U C46U C66A A70U — lower, -0.29
- U2C G6U A43C C46U C66A — higher, -0.0972
- U2C G6U A43C C46U C66U — higher, -0.158
- U2C G6U C27U A43C C66A A70G C71U — higher, -0.0868
- U2C G6U C27U A43C C46U C66A A69G A70U C71U — higher, -0.26
- U2C G6U C46U C66U C71U — higher, -0.112
- U2C G6U C66A A69G A70G — higher, -0.0222
- U2C G6U C66A A69G A70U — higher, -0.25
- U2C G6U C27U A43C C46U C66A C71U — higher, -0.17
- U2C G6A C27U C66U A70G — higher, -0.0339
- U2C G6A C27U C66U A70U — higher, -0.203
- U2C G6U C27U A43C C46U — higher, -0.0629
- U2C G6U C27U C46U C66U A69G A70U C71U — lower, -0.546
- U2C G6U C27U C46U A69G A70G — lower, -0.274
- U2C G6U C27U C46U A69G A70U — higher, -0.196
- U2C G6U A43C C46U A70U — higher, -0.061
- U2C G6U A43C C46U A70G — higher, -0.113
- U2C G6A C27U C71U — higher, -0.212
- U2C G6U A43C C46U C66A A70G — higher, 0.0031
- U2C G6U A43C C46U C66A A70U — higher, -0.21
- U2C G6U A70U — higher, -0.0726
- U2C G6U A70G — higher, -0.0391
- U2C G6U C66U A70U — higher, -0.0735
- U2C G6U C66U A70G — higher, -0.0259
- U2C G6U A43C C66A C71U — higher, -0.0984
- U2C G6U C27U A43C — higher, -0.0819
- U2C G6A C46U A69G A70G C71U — higher, -0.145
- U2C G6U C27U C46U C66U C71U — higher, -0.183
- U2C G6U A43C C46U C66U A69G A70G C71U — higher, -0.169
- U2C G6A C27U C66U A69G A70U — higher, -0.138
- U2C G6A C46U C66U A69G A70G C71U — higher, -0.00401
- U2C G6A C66U C71U — lower, -0.28
- U2C G6U C27U C66A A70U C71U — higher, -0.26
- U2C G6A C46U A69G C71U — higher, -0.107
- U2C G6U C27U A43C C66U A69G A70G — lower, -0.426
- U2C G6U C27U A43C C46U A69G A70U C71U — lower, -0.309
- U2C G6U C27U C46U A69G A70G C71U — higher, -0.244
- U2C G6U A43C C46U A69G C71U — higher, -0.17
- U2C G6U C27U C66U A70U — higher, -0.194
- U2C G6U C27U C66U A70G — higher, -0.215
- U2C G6U C27U C46U C66U A70G — higher, -0.0763
- U2C G6U C27U C46U C66U A70U — higher, -0.132
- U2G A43C A69G A70G C71U — higher, -0.168
